# Key:
# Candida albicans [1] = assay: Minimum effective concentration is the lowest concentration at which some (5%) morphologically abnormal cells were observed under microscopic examination.; format: functional; conditions: read-out: MEC
# Summary of the method: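 C. albicans H-317 (clinical isolate) grown at 37 °C in yeast nitrogen base with 0.5% isoleucine and 5.0% glucose, harvested at early log phase, washed. Twofold serial dilutions in yeast nitrogen base, 1×10^6 cells/mL per well, 48 h at 37 °C in humid chamber with slight agitation; wells examined microscopically for lowest concentration giving ~5% abnormal cells.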
# Candida albicans [2] = assay: (§1) Concentration at which 50% of the cells incubated, were not able to form colonies when replated.; format: functional
# Summary of the method: (§2)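 C. albicans H-317 grown at 37 °C with stirring in yeast nitrogen base with 0.5% isoleucine and 5.0% glucose, harvested at early log phase. Cells were exposed at 1×10^6 cells/mL to twofold serial drug dilutions and incubated 48 h at 37 °C in a humid chamber. Wells were plated on potato dextrose agar for 2 days at 37 °C. Viability was taken as colonies versus hemocytometer counts.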
# [3] = target: Chitin synthase 1 (Candida albicans) (UniProt P23316); assay: Inhibitory activity against chitin synthetase from Candida albicans H-317; format: functional
# Summary of the method: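 Mixed membrane fraction of C. albicans H-317 (5.17 mg protein/mL stock), trypsin-activated 10 min at 37 °C with ATP in imidazole buffer pH 6.5; trypsin inhibitor, GlcNAc and UDP-[14C]GlcNAc then added with inhibitor at 10^-3 to 10^-6 M. Aliquots taken at 5–60 min, acid/ethanol-precipitated chitin filtered and scintillation-counted; ID50 = concentration giving half of initial velocity from dose-response curves.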
# Candida albicans [4] = assay: as §1; format: ADME, organism-based; conditions: read-out: Viability; summary of the method: as §2
# Chitin synthase 1 (Candida albicans), sequence (P23316 whole entry, looked up): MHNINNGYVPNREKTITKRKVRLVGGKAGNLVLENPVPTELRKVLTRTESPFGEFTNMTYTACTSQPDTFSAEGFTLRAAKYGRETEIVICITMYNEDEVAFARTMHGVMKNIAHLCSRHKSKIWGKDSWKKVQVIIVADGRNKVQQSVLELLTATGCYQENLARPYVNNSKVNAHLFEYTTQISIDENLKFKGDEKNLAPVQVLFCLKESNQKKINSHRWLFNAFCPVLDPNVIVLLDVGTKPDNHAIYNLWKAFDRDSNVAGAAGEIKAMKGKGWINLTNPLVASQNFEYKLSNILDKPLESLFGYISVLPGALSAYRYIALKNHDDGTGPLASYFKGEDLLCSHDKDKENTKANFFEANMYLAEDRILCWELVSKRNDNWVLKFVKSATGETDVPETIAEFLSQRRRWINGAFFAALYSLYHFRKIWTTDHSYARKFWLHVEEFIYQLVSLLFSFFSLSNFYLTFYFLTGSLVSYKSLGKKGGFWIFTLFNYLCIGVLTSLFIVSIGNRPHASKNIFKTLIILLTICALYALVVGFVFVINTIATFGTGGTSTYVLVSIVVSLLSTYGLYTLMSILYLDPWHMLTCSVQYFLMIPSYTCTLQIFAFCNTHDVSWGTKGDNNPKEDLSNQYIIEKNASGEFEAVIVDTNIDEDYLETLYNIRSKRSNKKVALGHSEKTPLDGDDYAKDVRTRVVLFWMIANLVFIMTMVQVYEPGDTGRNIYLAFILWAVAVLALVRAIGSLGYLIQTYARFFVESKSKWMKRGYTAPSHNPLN
ID50 [3] [µM],SMILES,minimal effective concentration (Candida albicans [1]) [µM],Viability (Candida albicans [2]) [mM],LC50 (Candida albicans [4]) [µM]
68,NC(=O)NCCCC(N)C(=O)N[C@@H](C(=O)O)[C@H]1O[C@@H](n2ccc(=O)[nH]c2=O)[C@H](O)[C@@H]1O (some centres undefined),500,>8,–
> 100,NC(C(=O)O)[C@H]1O[C@@H](n2ccc(=O)[nH]c2=O)[C@H](O)[C@@H]1O (some centres undefined),8000,>8,–
14,CCCCC(N)C(=O)NC(C(=O)O)[C@H]1O[C@@H](n2ccc(=O)[nH]c2=O)[C@H](O)[C@@H]1O (some centres undefined),170,4,–
1.7,N[C@@H](Cc1c[nH]c2ccccc12)C(=O)NC(C(=O)O)[C@H]1O[C@@H](n2ccc(=O)[nH]c2=O)[C@H](O)[C@@H]1O (some centres undefined),130,>8,–
3.8,NC(CCc1ccccc1)C(=O)NC(C(=O)O)[C@H]1O[C@@H](n2ccc(=O)[nH]c2=O)[C@H](O)[C@@H]1O (some centres undefined),60,>8,–
16,NC(Cc1ccc(Oc2ccc(O)cc2)cc1)C(=O)NC(C(=O)O)[C@H]1O[C@@H](n2ccc(=O)[nH]c2=O)[C@H](O)[C@@H]1O (some centres undefined),2000,4,–

SMILES,ID50 [3] [µM],minimal effective concentration (Candida albicans [1]) [µM],Viability (Candida albicans [2]) [mM],LC50 (Candida albicans [4]) [µM]
NC(Cc1ccc(O)cc1)C(=O)NC(C(=O)O)[C@H]1O[C@@H](n2ccc(=O)[nH]c2=O)[C@H](O)[C@@H]1O (some centres undefined),4.9,8000,–,> 8000
NC(=O)OCC(O)C(O)C(N)C(=O)NC(C(=O)O)[C@H]1O[C@@H](n2cc(C(=O)O)c(=O)[nH]c2=O)[C@H](O)[C@@H]1O (some centres undefined),1.8,2,1,–

# Reference: ChEMBL document CHEMBL1122379, “Design of anticandidal agents: synthesis and biological properties of analogues of polyoxin L” (J Med Chem, 1983)
